Screening data as filed in PubChem.
OX1R antag-1 = human HCRTR1 antagonism; inhibition, % at 5 µM; CHO/OX1R cells, Fluo-8 calcium fluorescence, orexin A; 330,000 tested, 0.43% active; AID 434989; O43613;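 active = inhibition above its plate's threshold, mean inhibition of all tested compounds on the plate plus 3 SD, cut at about 37% in these data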;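 note: 0% = orexin A challenge wells and 100% = SB-334867-A antagonist wells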
CHO parental Ca = counter-screen: ATP calcium response change in parental CHO cells; parental CHO-K1, ATP-induced calcium, Fluo-8 fluorescence; inhibition, % at 5.6 µM; 330,000 tested, 0.63% active; AID 463079;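 active = inhibition above that plate's mean sample inhibition plus 3 SD, cut at about 26% in these data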;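 note: 0% = ATP-challenged DMSO wells and 100% = DMSO wells without ATP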
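Measured by: calcium-sensitive Fluo-8 fluorescence / Test system: CHO parental line / Controls: ATP-challenged DMSO wells low, unchallenged DMSO wells high / Measure: % inhibition / Compound: single nominal dose of 5.6 µM per compound / Replicates: single well per compound, no replicates / Reagent: ATP as calcium-mobilizing challenge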
OX1R antag-2 = antagonists of human orexin 1 receptor (OX1R); OX1R-expressing cells, FRET antagonist read-out; inhibition, % at 6.6 µM; 330,000 tested, 1.8% active; in the data active = inhibition mostly above about 38%, no sharp cut-off; inactive = mostly below about 40%;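 note: 0% = agonist challenge alone and 100% = reference antagonist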
GalR3 antagonist = human GalR3 antagonism; O60755; HEK293 GalR3-CNG cAMP membrane potential fluorescence; galR3 body fused to GalR1 C-terminus; inhibition, % at 3 µM; 360,000 tested, 0.44% active; AID 651719;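 active = inhibition above the screen-wide average plus 3 SD, cut at about 13% in these data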;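 note: forskolin and galanin both at EC90 stimulate the cells; cAMP rise reported by CNG channel membrane potential dye signal; 0% = forskolin plus galanin with DMSO and 100% = forskolin alone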
Target sequence (O60755 1-299 limits assumed): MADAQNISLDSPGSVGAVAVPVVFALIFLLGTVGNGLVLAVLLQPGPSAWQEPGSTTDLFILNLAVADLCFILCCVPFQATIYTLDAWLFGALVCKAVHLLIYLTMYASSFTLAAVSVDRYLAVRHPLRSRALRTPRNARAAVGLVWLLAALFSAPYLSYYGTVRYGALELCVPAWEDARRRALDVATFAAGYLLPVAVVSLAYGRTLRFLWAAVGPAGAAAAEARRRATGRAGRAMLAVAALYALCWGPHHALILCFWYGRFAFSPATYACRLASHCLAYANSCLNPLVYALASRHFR
GPR7 antagonist = human neuropeptides B/W receptor 1 antagonism | 290,000 tested, 1.1% active | GPR7-expressing cells, fluorescence antagonist assay | P48145 | inhibition, % at 4.4 µM; in the data active = inhibition above about 16%, passing the limit was not always enough;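 note: cells stimulated with the agonist NPW; 0% = agonist with vehicle and 100% = vehicle without agonist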
Target sequence (P48145 whole entry, looked up): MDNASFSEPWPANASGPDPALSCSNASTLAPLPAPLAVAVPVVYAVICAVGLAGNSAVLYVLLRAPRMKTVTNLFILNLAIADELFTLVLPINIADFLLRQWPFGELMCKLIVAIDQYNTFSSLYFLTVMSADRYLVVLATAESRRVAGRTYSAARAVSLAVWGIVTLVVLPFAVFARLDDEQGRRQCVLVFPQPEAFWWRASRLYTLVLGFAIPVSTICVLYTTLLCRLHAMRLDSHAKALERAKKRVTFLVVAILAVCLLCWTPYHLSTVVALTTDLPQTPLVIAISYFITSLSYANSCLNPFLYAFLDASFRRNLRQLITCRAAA
GPR7 antag conf = confirmation of human GPR7 antagonists; shares compounds with GPR7 antagonist; GPR7-expressing cells, calcium fluorescence antagonist mode; inhibition, % at 4.4 µM; 2,400 tested, 52% active; AID 1952; in the data active = inhibition above about 24%;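 note: stimulated with the GPR7 agonist NPW; 0% = agonist plus vehicle and 100% = vehicle alone without agonist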
MCHR1 antag = MCHR1 (human) antagonism in GPR7 counter-screen. shares compounds with GPR7 antagonist. MCHR1-expressing cells, fluorescence antagonist assay. inhibition, % at 4.4 µM. 2,400 tested, 62% active. AID 2148; in the data active = inhibition above about 22%;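 note: 0% = vehicle with agonist and 100% = vehicle without agonist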
* hit, by the source's call. Sampled rows, rich in hits. Any-hit rate of the full collection: about 3.1%.

For CC(C)OC(=O)CN1CCN(S(=O)(=O)c2cc(Cl)ccc2Cl)CC1 the results were OX1R antag-1 -6.5, CHO parental Ca -11.3, OX1R antag-2 17.6, GalR3 antagonist 0.6, GPR7 antagonist 27.1*, GPR7 antag conf 5.4 and MCHR1 antag -3.6.
For OCC1(Cc2ccc(Cl)cc2)CCN(CCCc2ccccc2)CC1 the results were OX1R antag-1 -35.1, CHO parental Ca -14.4, OX1R antag-2 2.5, GalR3 antagonist -5.5, GPR7 antagonist 26.0*, GPR7 antag conf 36.5* and MCHR1 antag 31.4*.
O=C(NCc1ccccc1)c1cc(=O)c2ccccc2o1 was read as OX1R antag-1 1.1, CHO parental Ca -6.1, OX1R antag-2 12.7, GalR3 antagonist -2.5, GPR7 antagonist 22.3*, GPR7 antag conf -0.9 and MCHR1 antag 9.8.
Cc1nc(N2CCC(C)CC2)c2c(C)c(C(=O)Nc3cccc(C(F)(F)F)c3)sc2n1 was read as OX1R antag-1 -15.2, CHO parental Ca -4.7, OX1R antag-2 4.3, GalR3 antagonist -5.3, GPR7 antagonist 25.0*, GPR7 antag conf -29.3 and MCHR1 antag -3.8.
For Cc1cc(=O)oc2cc(OCc3nnc(-c4ccccc4Br)o3)ccc12 the results were OX1R antag-1 -1.7, CHO parental Ca 0.7, OX1R antag-2 46.1, GalR3 antagonist 0.4, GPR7 antagonist 31.1*, GPR7 antag conf 16.9 and MCHR1 antag 25.4*.
`Cc1ccc(NC(=O)COc2ccccc2CNC(C)(C)CC(C)(C)C)cc1` gave OX1R antag-1 -14.0, CHO parental Ca -9.9, OX1R antag-2 5.9, GalR3 antagonist -1.6, GPR7 antagonist 24.7*, GPR7 antag conf 35.5* and MCHR1 antag 46.3*.
For Cc1ccc(C(=O)N/N=C/c2ccoc2)cc1C the results were OX1R antag-1 -50.2, CHO parental Ca -8.8, OX1R antag-2 5.1, GalR3 antagonist -2.4, GPR7 antagonist 25.5*, GPR7 antag conf 4.0 and MCHR1 antag 6.0.
For COc1ccc(-c2noc(Cc3ccc(Cl)cc3)n2)cc1OC the results were OX1R antag-1 -26.1, CHO parental Ca -20.8, OX1R antag-2 4.3, GalR3 antagonist 1.6, GPR7 antagonist 24.9*, GPR7 antag conf -8.9 and MCHR1 antag 6.9.
`CCC(C(=O)Nc1c(C)cccc1C)n1c(-c2ccc(=O)[nH]c2)nc2ccccc21` (stereo not drawn) gave GalR3 antagonist -7.3.
CC(C)(C)CC(=O)Nc1nnc(C(F)(F)F)s1 was read as OX1R antag-1 -11.4, CHO parental Ca -7.6, OX1R antag-2 3.4, GalR3 antagonist -1.0 and GPR7 antagonist -14.9.
Screening CC(=O)Nc1cc(NC(C)=O)cc(C(=O)OCC(=O)c2ccc3c(c2)NC(=O)CO3)c1 returned OX1R antag-1 -14.4, CHO parental Ca -0.7, OX1R antag-2 5.5 and GalR3 antagonist -5.9.
`O=C(CCCn1c(=O)oc2ccccc21)NC1CCCCCC1` gave OX1R antag-1 -25.5, CHO parental Ca -18.4, OX1R antag-2 10.6, GPR7 antagonist 21.0*, GPR7 antag conf -9.8 and MCHR1 antag -4.1.
`CCOC(=O)Cc1csc(NC(=O)COc2ccc(N(C)S(=O)(=O)c3ccc(C)cc3)cc2)n1` gave OX1R antag-1 5.5, CHO parental Ca -1.4, OX1R antag-2 24.6, GalR3 antagonist 0.5, GPR7 antagonist 32.3*, GPR7 antag conf 27.1* and MCHR1 antag 66.8*.
Screening COc1cccc(N2CCN(C(=O)c3cccc(S(=O)(=O)N4CCCC4)c3)CC2)c1 returned GalR3 antagonist 3.9.
CCC(c1nnnn1-c1c(C)cccc1C)N1CCN(CCN2CCOCC2)CC1 (stereo not drawn) was read as GalR3 antagonist -5.5.
`CC(=O)Nc1ccc(C(=O)Nc2cccc(S(=O)(=O)N(C)c3ccccc3)c2)cc1` gave OX1R antag-1 -4.9, CHO parental Ca -18.9, OX1R antag-2 8.0 and GalR3 antagonist -6.9.
`C#CC(CO)N(CCN(Cc1ccccc1)C(C#C)CO)Cc1ccccc1` (stereo not drawn) gave OX1R antag-1 -28.6, CHO parental Ca -21.7, OX1R antag-2 15.1, GalR3 antagonist -5.3 and MCHR1 antag 13.6.
Screening Cc1ccc(NC(=O)COc2ccccc2C(N)=O)cc1S(=O)(=O)N1CCCCCC1 returned OX1R antag-1 53.0*, CHO parental Ca 27.9, OX1R antag-2 22.6 and GalR3 antagonist 1.8.
CC(C)N(c1ccccc1)c1ccc(NC(=O)COC(=O)CCN2C(=O)c3cccc([N+](=O)[O-])c3C2=O)cc1 was read as OX1R antag-1 2.2, CHO parental Ca 6.2, OX1R antag-2 7.3, GalR3 antagonist -2.2, GPR7 antagonist 28.8*, GPR7 antag conf 74.3* and MCHR1 antag 59.6*.
CN1CCN(c2nc(-c3ccc(Cl)cc3)nc3ccccc23)CC1 was read as GalR3 antagonist -13.9, GPR7 antagonist 53.0*, GPR7 antag conf 41.0* and MCHR1 antag 35.8*.
Screening CC(C)C[C@H](NC(=O)c1ccc(Cl)cc1Cl)C(=O)N1CCC[C@H]1C(=O)NCc1ccccc1 returned GalR3 antagonist -7.0.
`COc1ccccc1-c1nnc(C2CCN(S(=O)(=O)c3ccc([N+](=O)[O-])cc3)CC2)o1` gave OX1R antag-1 -6.4, CHO parental Ca -20.8, OX1R antag-2 21.8, GalR3 antagonist 1.8, GPR7 antagonist 21.2*, GPR7 antag conf 48.2* and MCHR1 antag 31.7*.
`CCC1(C)Cc2c(sc3nc(SC)nc(NCCN(C)C)c23)CO1` (stereo not drawn) gave OX1R antag-1 3.9, CHO parental Ca -10.2, OX1R antag-2 7.6, GalR3 antagonist -2.8, GPR7 antagonist 26.4*, GPR7 antag conf 8.9 and MCHR1 antag 14.0.
O=c1cc(N2CCOCC2)[nH]c(=O)n1-c1ccc(Br)cc1 was read as OX1R antag-1 -10.0, CHO parental Ca 0.9, OX1R antag-2 8.1, GalR3 antagonist 0.5, GPR7 antagonist 24.7*, GPR7 antag conf -12.1 and MCHR1 antag 8.1.
Screening Cc1ccc(C)n1-n1cnc2sc(-c3ccccc3)cc2c1=O returned OX1R antag-1 -19.8, CHO parental Ca -26.4, OX1R antag-2 18.7, GalR3 antagonist -5.7 and GPR7 antagonist -1.9.
For CCN(CC)CCNc1ncnc2c1[nH]c1ccc(OC)cc12 the results were OX1R antag-1 -11.5, CHO parental Ca -3.6, OX1R antag-2 15.0 and GPR7 antagonist -7.8.
Screening C#CCSc1nc(-c2cccs2)ccc1C#N returned OX1R antag-1 -13.7, CHO parental Ca -7.1, OX1R antag-2 45.0, GalR3 antagonist -5.0 and GPR7 antagonist -6.6.
Screening Cc1nc(OCc2ccccc2)c2ccccc2n1 returned OX1R antag-1 1.1, CHO parental Ca -14.9, OX1R antag-2 36.8, GalR3 antagonist -3.4 and GPR7 antagonist -8.9.
